{"data": "Assay results collected from several papers", "Antigen peptide transporter 1/Antigen peptide transporter 2": "Antigen peptide transporter 1/Antigen peptide transporter 2 (Homo sapiens, UniProt Q03518+Q03519)", "Slc6a3": "Sodium-dependent dopamine transporter (Slc6a3, Rattus norvegicus, UniProt P23977)", "note": "Each line is one published result; the experiments were not run side by side."}
{"SMILES": "CC[C@H](C)[C@H](NC(=O)[C@H](CC(C)C)NC(=O)[C@@H](N)CO)C(=O)NCC(=O)N[C@@H](CCCCN)C(=O)N[C@H](C(N)=O)C(C)C", "target": "Proteinase-activated receptor 2 (F2RL1, Homo sapiens, UniProt P55085)", "assay": "calcium signal, agonist", "measurement": "EC50", "value": "5800 nM"}
{"SMILES": "COC(=O)C(NC(=O)c1cn(CCCCCO)c2ccccc12)C(C)(C)C (centres unmarked)", "target": "Cannabinoid receptor 1 (Cnr1, Rattus norvegicus, UniProt P20272)", "assay": "ligand displacement, radioligand", "conditions": "cell membranes", "measurement": "IC50", "value": "106 nM"}
{"SMILES": "COc1ccc2cccc(C(CO)CNC(=O)CF)c2c1 (centres unmarked)", "target": "Melatonin receptor type 1B (MTNR1B, Homo sapiens, UniProt P49286)", "assay": "cAMP, agonist, TR-FRET", "measurement": "EC50", "value": "17.8 nM"}
{"SMILES": "CC[C@H](C)[C@H](NC(=O)[C@H](C)NC(=O)CN)C(=O)N[C@@H](CC(=O)O)C(=O)N[C@@H](CCCCN)C(=O)N1CCC[C@H]1C(=O)N[C@H](C(=O)N[C@@H](CC(C)C)C(=O)N[C@@H](CCCCN)C(=O)O)[C@@H](C)CC", "target": "Antigen peptide transporter 1/Antigen peptide transporter 2", "assay": "ligand displacement", "measurement": "IC50", "value": "8200 nM"}
{"SMILES": "CC(NC(C)(C)C)C(=O)c1ccccc1 (centres unmarked)", "target": "Slc6a3", "assay": "transporter uptake, inhibitor, radiometric", "measurement": "IC50", "value": "1310 nM"}
{"SMILES": "CSCC[C@H](NC(=O)[C@@H]1CCCN1C(=O)[C@H](CCCNC(=N)N)NC(=O)[C@H](CC(C)C)NC(=O)[C@@H]1CCCN1C(=O)[C@@H](NC(=O)[C@H](C)N)C(C)C)C(=O)N[C@H](C(=O)N[C@@H](Cc1ccc(O)cc1)C(=O)N[C@@H](C)C(=O)O)[C@@H](C)O", "target": "Antigen peptide transporter 1/Antigen peptide transporter 2", "assay": "ligand displacement", "measurement": "IC50", "value": "5000 nM"}
{"SMILES": "CNC(C)C(=O)c1cccc(Cl)c1 (centres unmarked)", "target": "Slc6a3", "assay": "transporter uptake, inhibitor, radiometric", "measurement": "IC50", "value": "342 nM"}
{"SMILES": "O=c1c(O)c(-c2ccc(O)c(O)c2)oc2cc(O)cc(O)c12", "target": "CX3C chemokine receptor 1 (CX3CR1, Homo sapiens, UniProt P49238)", "assay": "β-arrestin recruitment, antagonist", "measurement": "IC50", "value": "4500 nM"}
